Measurements from paper PMC4502975 (Angewandte Chemie (International Ed. in English), 2014).
Entries after “also recorded” stand apart in the source; their conditions may differ. One block for each compound: values may come before it.

How the values were obtained:
human AC [1] = biological target: T1, human AC (Homo sapiens, UniProt Q13510); assay: Kinetic analysis of the AC reaction; assay type: biochemical; settings: mean of two independent experiments
T1 sequence (Q13510 22-395): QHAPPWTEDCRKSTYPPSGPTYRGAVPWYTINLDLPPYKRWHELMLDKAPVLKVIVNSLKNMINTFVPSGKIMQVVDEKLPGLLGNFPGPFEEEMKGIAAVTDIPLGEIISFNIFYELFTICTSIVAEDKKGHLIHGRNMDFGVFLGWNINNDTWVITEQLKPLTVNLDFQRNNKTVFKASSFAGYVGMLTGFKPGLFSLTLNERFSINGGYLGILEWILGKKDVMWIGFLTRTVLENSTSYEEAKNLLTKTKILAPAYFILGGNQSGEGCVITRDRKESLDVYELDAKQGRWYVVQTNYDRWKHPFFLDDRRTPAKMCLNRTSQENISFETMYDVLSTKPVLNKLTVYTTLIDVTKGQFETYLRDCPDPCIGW
In short: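 Kinetic analysis of the fluorescence-based AC reaction run with vehicle (1% DMSO) or test compound at 20 or 50 nm, n=6 each. Vmax given in relative fluorescence units; KM derived for each condition. Values are the mean of two independent experiments.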

[2] = biological target: T2, purified recombinant human AC (Homo sapiens, UniProt Q13510); assay: LC-MS study of covalent adduct with AC; assay type: binding; settings: 1:10 protein:compound, 1 h, 37 °C, pH 4.5
T2 sequence (Q13510 143-395 limits assumed): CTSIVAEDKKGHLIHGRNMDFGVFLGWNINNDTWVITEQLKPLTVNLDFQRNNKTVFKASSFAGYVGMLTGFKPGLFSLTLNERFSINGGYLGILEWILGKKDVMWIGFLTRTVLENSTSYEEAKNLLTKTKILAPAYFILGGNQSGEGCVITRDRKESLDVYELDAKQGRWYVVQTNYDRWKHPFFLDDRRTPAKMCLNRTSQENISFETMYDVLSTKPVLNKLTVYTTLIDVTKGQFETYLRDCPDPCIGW
T2 sequence (Q13510 22-142 limits assumed): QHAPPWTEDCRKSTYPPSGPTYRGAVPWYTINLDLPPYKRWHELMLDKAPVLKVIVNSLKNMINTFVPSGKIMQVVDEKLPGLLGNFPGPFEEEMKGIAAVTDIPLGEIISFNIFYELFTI

[3] = Buffer stability in AC assay buffer pH 4.5 by LC-MS; assay type: physicochemical
human AC [4] = biological target: T1, human AC; assay: Acid ceramidase; assay type: biochemical; settings: for IC50 [nM] ±S.E.M on human AC: means of at least three determinations
[5] = Chemical stability in [D6]DMSO; assay type: physicochemical
rat AC = settings: read-out: IC50 for rat AC; cited from earlier work

- Vmax (human AC [1]; 9 a 20 nM): 7808 RFU
- Vmax (human AC [1]; 9 a 50 nM): 3889 RFU
- half-life at 10 µM [3]: 2.1 ± 0.05 h
Structure (SMILES): O=C(NCCCCc1ccccc1)n1c(=O)oc2ccccc21 [9 a, 2-oxo-N-(4-phenylbutyl)-1,3-benzoxazole-3-carboxamide]
- covalent binding to AC (LC-MS, tryptic peptide CTSIVAEDK) [2]: covalently binds to the catalytic cysteine, Cys-143

- IC50 [nM] ±S.E.M on human AC (human AC [4]): not stable
- chemical stability in [D6]DMSO [5]: limited chemical stability
Structure (SMILES): O=c1oc2ccccc2n1C(=S)NCCCCc1ccccc1 [9 b]

- potency relative to 9 a (human AC [4]; human AC): two-fold increase in potency
- half-life at 10 µM [3]: 4.9 ± 0.5 h
Structure (SMILES): O=C(NCCCCc1ccccc1)n1c(=O)oc2cc(Br)ccc21 [16 a]

- inhibition of AC in vitro (human AC [4]; at 10 μM): did not inhibit
Structure (SMILES): O=c1[nH]c2ccc(-c3ccc(F)cc3)cc2o1 [compound 19]

Second part, the compound before the results:

Structure (SMILES): CN(CCCCc1ccccc1)C(=O)n1c(=O)oc2ccccc21 [9 c]
- IC50 [nM] ±S.E.M on human AC (human AC [4]): no inhibitory activity; also recorded: no inhibition

Structure (SMILES): O=C(OCCCCc1ccccc1)n1c(=O)oc2ccccc21 [9 d]
- IC50 [nM] ±S.E.M on human AC (human AC [4]): no inhibitory activity; also recorded: no inhibition

Structure (SMILES): O=C(CCCCCc1ccccc1)n1c(=O)oc2ccccc21 [9 e]
- IC50 [nM] ±S.E.M on human AC (human AC [4]): Loss of activity; also recorded: no inhibition

Structure (SMILES): CCCCCCNC(=O)n1cc(F)c(=O)[nH]c1=O [carmofur, 5-fluoro-N-hexyl-2,4-dioxo-pyrimidine-1-carboxamide]
- IC50 (rat AC): 29 nM
